The species named for test [1] is Sus scrofa. The test is described as follows: Increase in isometric force of porcine myocardial skinned fibers at 30 uM. The test is classed as functional.
The species named for test [2] is Sus scrofa. The test is described as follows: Effect on porcine myocardial skinned fibers at 1-100 uM (ineffective). In kind it is functional.
Test [3] is filed under the species Sus scrofa. The test is described as follows: Maximal activation of porcine myocardial skinned fibers at 40 uM [Ca2+] with 100 uM compound. In kind it is functional.
For test [4], the species on record is Cavia porcellus. The test is described as follows: Positive inotropic effect, increased isometric tension on guinea pig heart. The test is classed as functional. The essentials: (§1)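 Left atria from urethane-anaesthetized guinea pigs in Krebs–Henseleit medium at 32 °C, electrically stimulated isometrically at 2.5 s⁻¹ (also 0.25 s⁻¹); compound applied at 1–100 μM after equilibration, exposure up to 60 min; twitch force recorded, EC50 as concentration giving half-maximal effect.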

The species named for test [5] is Sus scrofa. The test is described as follows: Maximal activation of porcine myocardial skinned fibers at 40 uM free [Ca2+] without compound. The test is classed as functional.
The species named for test [6] is Sus scrofa. The test is described as follows: Increased [Ca2+] activated force in porcine myocardial skinned fibers. In kind it is functional. Particulars: Myocardium.
For test [7], the species on record is Sus scrofa. The test can be described thus: Reduced [Ca2+] activated force development on porcine skinned myocardial fibers at 100 uM. In kind it is functional. Further details: scale not given: the % may be the effect or the level left.
The species named for test [8] is Sus scrofa. The test can be described thus: Increase in [Ca2+] activated force in porcine myocardial skinned fibers. The test is classed as functional, Myocardium.
Test [9] concerns the target T1, Alpha-2A adrenergic receptor (Homo sapiens) (UniProt P08913).
T1 sequence (whole entry): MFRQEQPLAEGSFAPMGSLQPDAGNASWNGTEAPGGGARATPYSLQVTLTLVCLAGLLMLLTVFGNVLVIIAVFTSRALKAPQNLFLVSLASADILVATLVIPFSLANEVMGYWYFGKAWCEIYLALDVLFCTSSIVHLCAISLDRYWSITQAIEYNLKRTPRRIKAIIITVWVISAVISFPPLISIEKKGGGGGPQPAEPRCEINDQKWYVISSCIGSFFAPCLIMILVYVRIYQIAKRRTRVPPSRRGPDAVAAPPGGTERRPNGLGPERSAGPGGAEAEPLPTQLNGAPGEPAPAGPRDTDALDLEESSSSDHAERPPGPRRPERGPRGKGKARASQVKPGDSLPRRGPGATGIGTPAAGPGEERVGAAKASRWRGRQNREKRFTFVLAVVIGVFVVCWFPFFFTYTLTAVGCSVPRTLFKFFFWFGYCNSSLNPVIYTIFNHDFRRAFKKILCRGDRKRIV
The test is described as follows: Effect against Alpha-2 adrenergic receptor using clonidine as ligand; No effect. Particulars: Cavia porcellus.

The target in test [10] is Phosphodiesterase 4 (Homo sapiens) (UniProt P27815+Q08499+Q07343+Q08493). The test is described as follows: Inhibition of Phosphodiesterase 4. In kind it is protein assay. Particulars: Cavia porcellus.
For test [11], the species on record is Sus scrofa. The test can be described thus: Increased contractile response in skinned myocardial fibers in presence of 0.1-10 uM free [Ca2+]. In kind it is functional. Particulars: Myocardium.
Test [12] has as its target Beta-1 adrenergic receptor (Cavia porcellus) (UniProt B0FL73). The test can be described thus: Effect against Beta-1 adrenergic receptor using dehydroalprenolol as ligand; No effect.
Test [13] has as its target T2, Alpha-1A adrenergic receptor (Homo sapiens) (UniProt P35348).
T2 sequence (whole entry): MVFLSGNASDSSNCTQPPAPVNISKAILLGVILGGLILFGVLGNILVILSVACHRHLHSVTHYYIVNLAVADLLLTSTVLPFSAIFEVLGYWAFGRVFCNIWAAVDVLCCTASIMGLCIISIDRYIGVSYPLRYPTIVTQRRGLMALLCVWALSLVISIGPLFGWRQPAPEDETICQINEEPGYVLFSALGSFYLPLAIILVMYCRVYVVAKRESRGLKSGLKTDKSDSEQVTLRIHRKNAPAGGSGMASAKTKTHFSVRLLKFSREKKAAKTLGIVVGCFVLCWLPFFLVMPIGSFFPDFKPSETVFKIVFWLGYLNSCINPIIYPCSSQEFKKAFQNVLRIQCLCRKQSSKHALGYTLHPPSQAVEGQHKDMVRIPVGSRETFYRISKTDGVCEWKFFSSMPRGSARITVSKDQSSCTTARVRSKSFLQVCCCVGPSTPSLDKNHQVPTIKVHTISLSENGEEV
The test can be described thus: Effect against Alpha-1 adrenergic receptor using prazosin as ligand; No effect. Particulars: Cavia porcellus.

The species named for test [14] is Cavia porcellus. The test can be described thus: Activating effect on Sarcolemmal Ca+2 channel uptake was determined. In kind it is functional.
The target of test [15] is GABA-A receptor; anion channel (Homo sapiens) (UniProt P14867+P47870+P18507+P28472+P48169+Q99928+Q9UN88+P34903+O00591+O14764+Q8N1C3+P18505+P78334+P47869+P31644+Q16445). The test can be described thus: Binding affinity against GABA-A benzodiazepine receptor using flunitrazepam. Particulars: Cavia porcellus. The test is classed as protein-complex assay.
The species entered for test [16] is Cavia porcellus. The test is described as follows: Activating effect on Sarcolemmal Ca+2 ATPase was determined.
For test [17], the target named is Histamine H1 receptor (Cavia porcellus) (UniProt P31389). The test can be described thus: Effect against histamine H1 receptor; No effect.
Sequence of Histamine H1 receptor (Cavia porcellus) (P31389 whole entry): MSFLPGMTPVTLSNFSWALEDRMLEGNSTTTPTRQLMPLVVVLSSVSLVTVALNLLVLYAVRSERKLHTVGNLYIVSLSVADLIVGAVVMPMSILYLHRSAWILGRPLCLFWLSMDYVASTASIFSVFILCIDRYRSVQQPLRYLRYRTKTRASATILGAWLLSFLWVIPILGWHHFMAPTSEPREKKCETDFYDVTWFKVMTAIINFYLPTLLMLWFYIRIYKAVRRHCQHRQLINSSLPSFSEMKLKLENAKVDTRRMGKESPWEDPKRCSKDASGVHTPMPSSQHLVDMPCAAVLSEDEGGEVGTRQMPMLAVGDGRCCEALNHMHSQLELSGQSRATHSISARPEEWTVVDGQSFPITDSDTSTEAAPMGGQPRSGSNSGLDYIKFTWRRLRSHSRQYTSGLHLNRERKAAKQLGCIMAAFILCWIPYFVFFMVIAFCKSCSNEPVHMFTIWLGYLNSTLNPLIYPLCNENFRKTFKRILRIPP
For test [18], the species on record is Cavia porcellus. The test is described as follows: Inhibition of desmethoxyverapamil binding to Sarcolemmal Ca+2 channel (No effect).
The species named for test [19] is Cavia porcellus. The test can be described thus: Inotropic effect at 100 uM; Loses most of its inotropic activity due to resting tension. The test is classed as functional. Put shortly:
as §1

The species entered for test [20] is Sus scrofa. The test can be described thus: Increased [Ca2+] activated force in porcine myocardial skinned fibers (Not effective). In kind it is functional, Myocardium.
The species entered for test [21] is Sus scrofa. The test can be described thus: Increase in [Ca2+] activated force in porcine myocardial skinned fibers (ineffective). The test is classed as functional. Particulars: Myocardium.
The species entered for test [22] is Sus scrofa. The test can be described thus: Increased [Ca2+] activated force in porcine myocardial skinned fibers by racemic mixture. In kind it is functional. Particulars: Myocardium.
For test [23], the species on record is Cavia porcellus. The test can be described thus: Reduced spontaneous beating frequency at 1-100 uM in guinea pig heart. In kind it is functional. The essentials:
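Right atria from urethane-anaesthetized guinea pigs, mounted isometrically in Krebs–Henseleit medium at 32 °C; spontaneous sinus-node beating rate recorded over 1–100 μM compound; EC50 taken as concentration giving half-maximal effect.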

The species named for test [24] is Sus scrofa. The test can be described thus: Increase in isometric force in myocardial skinned fibres at 100 uM with free [Ca2+]. In kind it is functional, Myocardium.
The species entered for test [25] is Sus scrofa. The test can be described thus: Increase in isometric force of myocardial skinned fibres at 30 uM with free [Ca2+]. In kind it is functional.

The source of these data is ChEMBL document CHEMBL1128687, “5-Methyl-6-phenyl-1,3,5,6-tetrahydro-3,6-methano-1,5-benzodiazocine-2,4-dione (BA 41899): representative of a novel class of purely calcium-sensitizing agents” (J Med Chem, 1995).

pEC50: −log10 of the molar value. The source made the active and inactive calls. The calls are words filed in the database; no cut-off is given here.

Sequence of Beta-1 adrenergic receptor (Cavia porcellus) (B0FL73 1-467): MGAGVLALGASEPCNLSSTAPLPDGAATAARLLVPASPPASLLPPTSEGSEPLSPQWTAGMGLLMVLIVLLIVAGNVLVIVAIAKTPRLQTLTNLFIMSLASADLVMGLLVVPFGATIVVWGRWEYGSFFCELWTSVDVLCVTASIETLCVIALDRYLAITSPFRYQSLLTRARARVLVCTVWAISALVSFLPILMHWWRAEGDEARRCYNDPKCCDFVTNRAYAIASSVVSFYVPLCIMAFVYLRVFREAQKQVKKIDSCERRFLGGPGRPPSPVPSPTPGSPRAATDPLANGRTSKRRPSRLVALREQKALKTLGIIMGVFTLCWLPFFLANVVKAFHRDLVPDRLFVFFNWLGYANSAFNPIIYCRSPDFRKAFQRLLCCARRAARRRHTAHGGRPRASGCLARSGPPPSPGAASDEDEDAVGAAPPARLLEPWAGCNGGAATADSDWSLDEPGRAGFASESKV

Turning to `COc1ccc(C(=O)N2CCCc3cc(C4=NNC(=O)SC4C)ccc32)cc1OC` (centres undefined), the Effect in the test filed under Sus scrofa [1] turned out to be 400%.
As for `CN1C(=O)C2(c3ccccc3)CC1C(=O)Nc1ccccc12` (centres undefined), the Effect result in the test filed under Sus scrofa [2] is “inactive”.
The same measure, in the same setting: the same measure for `CN1C(=O)C2(c3ccccc3)CC1NC(=O)c1ccccc12` (centres undefined): “inactive”; for `CN1C(=O)C2CC1(c1ccccc1)c1ccccc1C(=O)N2` (centres undefined): “inactive”.
What is called pEC50 is the EC50 on a negative log10 scale, so that one unit is a factor of ten. Take `CN1C(=O)C2CC1(c1ccccc1)c1ccccc1NC2=O` (single isomer, unassigned; (+)) [listing 1 of 2 here]: the pEC50 in the test filed under Sus scrofa [3] was 6.52; in the test listed under Cavia porcellus [4] it was 5.10; in the test filed under Sus scrofa [5] it was 5.52; in the test filed under Sus scrofa [6], 5.00. In addition, the Effect in the test listed under Cavia porcellus [4] stood at 40%; in the test filed under Sus scrofa [7], 17%; in the test listed under Sus scrofa [8], 280%.
Regarding `CN1C(=O)C2CC1(c1ccccc1)c1ccccc1NC2=O` (single isomer, unassigned; (+)) [listing 2 of 2 here], the Effect entry (in test [9]; in [10]; in test [12]; in test [13]; in the test filed under Cavia porcellus [14]; in [15]) was “inactive” throughout. Besides, the Effect result (in the test filed under Cavia porcellus [16]; in test [17]; in the test filed under Cavia porcellus [18]) was “inactive” throughout. The Effect entry in the test listed under Sus scrofa [11] was “Active”. For the same compound, in the test filed under Cavia porcellus [19], the result was inactive.
With `CN1C(=O)C2CC1(c1ccccc1)c1ccccc1NC2=O` (single isomer, unassigned; (-)) [listing 1 of 2 here], the EC50 result in the test listed under Sus scrofa [20] is listed as “Not Active”.
Regarding `CN1C(=O)C2CC1(c1ccccc1)c1ccccc1NC2=O` (single isomer, unassigned; (-)) [listing 2 of 2 here], the Effect entry in the test listed under Sus scrofa [21] is “inactive”.
Turning to `CN1C(=O)C2CC1(c1ccccc1)c1ccccc1NC2=O` (stereo in doubt), the pEC50 is 4.70 in the test filed under Sus scrofa [22] and 4.82 in the test listed under Cavia porcellus [4] (Cavia porcellus, Heart). This compound also came in with a Reduction in the test listed under Cavia porcellus [23] of 55%. The Effect in the test filed under Sus scrofa [24] and in the test listed under Sus scrofa [25] was 60% throughout.
